Assay outcomes deposited in PubChem by several laboratories.
ALR H2O2 inh = inhibitors of human sulfhydryl oxidase ALR; AID 485317; hit rate 3.8% among 290,000; purified ALR, DTT oxidation, H2O2 HRP-luminol luminescence; P55789; inhibition, % (concentration not given with the values);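 active = mean replicate inhibition above about 79%, with every replicate also reaching it, limit read from the data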
PfM18AAP inh-1 = blocks P. falciparum M18 aspartyl aminopeptidase; recombinant PfM18AAP, H-Glu-NHMec fluorogenic cleavage; inhibition, % at 7.35 µM; hit rate 1.2% among 290,000; AID 1822;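 active = inhibition above the campaign mean inhibition over all tested compounds plus 3 SD, cut at about 28% in these data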
NS3 helicase inh = inhibitors of Hepatitis C virus NS3 helicase; NS3 helicase DNA unwinding, Cy5 molecular beacon fluorescence; AID 1800; inhibition, % at 10.9 µM; hit rate 0.56% among 290,000;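 active = inhibition above the mean of all tested compounds plus 3 SD, set per campaign, cut at about 35% in these data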
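System: Hepatitis C virus NS3 helicase domain fragment enzyme | Reagent: Annealed dual-labelled DNA beacon duplex, ATP-started | Compound dosing: 10.9 µM single point, 0.8% DMSO | Incubation: 1 h reaction at 25 °C, ATP-initiated | Technique: Cy5 fluorescence | Evaluation: Percent inhibition from t60/t0 fluorescence ratio | Benchmarks: Low DMSO, high thioflavine S at 110 µM | Replication: Singlicate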
core dimer inh = HCV core protein dimerization inhibition; TR-FRET GST/Flag-core106 dimerization, 1536-well; inhibition, % at 5 µM; hit rate 0.33% among 300,000; AID 1899;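 active = inhibition above the mean of all tested compounds plus 3 SD, set per screening campaign, cut at about 45% in these data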
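Test system: GST/Flag-tagged HCV core106 proteins; Medium: KF-containing HEPES buffer, pH 7.45, DTT, CHAPS, BSA; Times: compound-protein-antibody incubation 4 h at 22.5 °C; Detection: TR-FRET 671 and 617 nm emission; Benchmarks: wells lacking GST-core106 and wells with excess unlabelled core106.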
ZTA counter = ZTA (EBV) inhibition in EBNA-1 counter-screen | P03206 | ZTA-DNA binding, fluorescence polarization | inhibition, % at 11 µM | hit rate 0.15% among 320,000; in the data active = inhibition above about 33%
EBNA-1 inhibitor = blocks EBNA-1 binding to DNA; EBNA-1 DNA binding, fluorescence polarization; inhibition, % at 14.8 µM; hit rate 0.34% among 300,000; AID 1950; in the data active = inhibition above about 28%
PfM18AAP inh-2 = PfM18AAP inhibition, confirmation; shares compounds with PfM18AAP inh-1; recombinant PfM18AAP, H-Glu-NHMec fluorogenic cleavage; inhibition, % at 7.35 µM; hit rate 28% among 2,400; AID 2170;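 active = mean inhibition over replicate wells above the hit cutoff set for the earlier primary screen, cut at about 29% in these data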
CTSL1 confirm = counter-screen for PFM18AAP inhibitors: confirmation of human cathepsin L inhibitors; 2,400 tested, under 10 active; shares compounds with PfM18AAP inh-1; purified cathepsin L1, Z-Leu-Arg-MCA fluorescence; inhibition, % at 5.96 µM;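 active = average inhibition across replicates above the hit cutoff set in the earlier primary screen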
Target sequence (P07711 whole entry, looked up): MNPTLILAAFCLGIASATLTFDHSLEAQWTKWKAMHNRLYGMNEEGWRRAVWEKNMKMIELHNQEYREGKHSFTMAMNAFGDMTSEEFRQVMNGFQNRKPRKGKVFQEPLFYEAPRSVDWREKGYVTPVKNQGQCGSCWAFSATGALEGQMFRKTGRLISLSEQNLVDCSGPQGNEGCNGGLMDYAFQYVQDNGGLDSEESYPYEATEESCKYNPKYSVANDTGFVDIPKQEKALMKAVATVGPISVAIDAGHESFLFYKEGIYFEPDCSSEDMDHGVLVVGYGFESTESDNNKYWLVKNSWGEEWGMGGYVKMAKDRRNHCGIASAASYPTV
Numbers stand for hits. Only some compounds are listed: those with a hit (about 5.2% of all), similar ones and a draw of the others.

`Cc1cccc(N=C(NO)c2nonc2N)c1` gave ALR H2O2 inh 89, PfM18AAP inh-1 33, NS3 helicase inh inactive, core dimer inh inactive, ZTA counter inactive, EBNA-1 inhibitor inactive, PfM18AAP inh-2 inactive and CTSL1 confirm inactive.
For Cc1ccc(-n2c(N)c(C(N)=O)sc2=S)c(C)c1 the results were ALR H2O2 inh inactive, PfM18AAP inh-1 39, NS3 helicase inh inactive, core dimer inh inactive, ZTA counter inactive, EBNA-1 inhibitor inactive, PfM18AAP inh-2 inactive and CTSL1 confirm inactive.
Screening CCOc1ccc(/C=N/Nc2ccc(Cl)nn2)c(O)c1 returned ALR H2O2 inh inactive, PfM18AAP inh-1 36, NS3 helicase inh inactive, core dimer inh inactive, ZTA counter inactive, EBNA-1 inhibitor inactive, PfM18AAP inh-2 inactive and CTSL1 confirm inactive.
`COc1ccccc1N1CCN(C(C)C(=O)Nc2ccc(S(=O)(=O)N3CCOCC3)cc2)CC1` (centres undefined) gave ALR H2O2 inh inactive, PfM18AAP inh-1 inactive, NS3 helicase inh inactive, core dimer inh inactive, ZTA counter inactive and EBNA-1 inhibitor inactive.
CC(c1ccccc1)n1c(SCC(=O)Nc2ccccc2)n[nH]c1=O (centres undefined) was read as PfM18AAP inh-1 inactive, NS3 helicase inh inactive, core dimer inh inactive, ZTA counter inactive and EBNA-1 inhibitor inactive.
`CCc1nnc(NC(=O)[C@@H](NC(=O)c2ccc(OC)cc2)C(C)C)s1` gave ALR H2O2 inh inactive, PfM18AAP inh-1 inactive, NS3 helicase inh inactive, core dimer inh inactive, ZTA counter inactive and EBNA-1 inhibitor inactive.
O=C(NCCNc1nccc(C(F)(F)F)n1)c1cccs1 was read as ALR H2O2 inh inactive, PfM18AAP inh-1 inactive, NS3 helicase inh inactive, core dimer inh inactive, ZTA counter inactive and EBNA-1 inhibitor inactive.
Cc1cc(C)cc(NC(=O)c2cccc(NC3=NC4CS(=O)(=O)CC4S3)c2)c1 (centres undefined) was read as ALR H2O2 inh inactive, PfM18AAP inh-1 inactive, NS3 helicase inh inactive, core dimer inh inactive, ZTA counter inactive and EBNA-1 inhibitor inactive.
Screening C(=N\Nc1nn2cnnc2c2ccccc12)/c1ccco1 returned ALR H2O2 inh inactive, PfM18AAP inh-1 44, NS3 helicase inh inactive, core dimer inh inactive, ZTA counter inactive, EBNA-1 inhibitor inactive, PfM18AAP inh-2 inactive and CTSL1 confirm inactive.
For Cc1cc(C)c2nc(NNC(=O)c3ccc(S(=O)(=O)N4CCc5ccccc5C4)cc3)sc2c1 the results were ALR H2O2 inh inactive, PfM18AAP inh-1 36, NS3 helicase inh inactive, core dimer inh 52, ZTA counter inactive, EBNA-1 inhibitor inactive, PfM18AAP inh-2 inactive and CTSL1 confirm inactive.
Nn1cnnc1N/N=C/c1ccc(F)cc1 was read as ALR H2O2 inh inactive, PfM18AAP inh-1 42, NS3 helicase inh inactive, core dimer inh inactive, ZTA counter inactive, EBNA-1 inhibitor inactive, PfM18AAP inh-2 inactive and CTSL1 confirm inactive.
`COc1ccc(C(C)=O)cc1CSc1nc2ccccc2c(=O)n1-c1ccccc1C` gave ALR H2O2 inh inactive, PfM18AAP inh-1 43, NS3 helicase inh inactive, core dimer inh inactive, ZTA counter inactive, EBNA-1 inhibitor inactive, PfM18AAP inh-2 inactive and CTSL1 confirm inactive.
COc1ccc(Cc2nnc(NC(=O)c3ccccc3F)s2)cc1OC was read as ALR H2O2 inh inactive, PfM18AAP inh-1 inactive, NS3 helicase inh inactive, core dimer inh inactive, ZTA counter inactive and EBNA-1 inhibitor inactive.
`COc1ccc(/C(C)=N/Nc2nc3ccccc3nc2C)cc1` gave ALR H2O2 inh inactive, PfM18AAP inh-1 56, NS3 helicase inh inactive, core dimer inh inactive, ZTA counter inactive, EBNA-1 inhibitor inactive, PfM18AAP inh-2 inactive and CTSL1 confirm inactive.
`O=C(O)c1ccc2c(=O)n3c(nc2c1)/C(=C/c1ccc(F)cc1)CC3` gave PfM18AAP inh-1 inactive, NS3 helicase inh inactive, core dimer inh inactive, ZTA counter inactive and EBNA-1 inhibitor inactive.
`COc1ccc2c(c1)c(C(=O)N/N=C/c1ccc(O)c(O)c1)c(C)n2C` gave ALR H2O2 inh 100, PfM18AAP inh-1 51, NS3 helicase inh inactive, core dimer inh inactive, ZTA counter inactive, EBNA-1 inhibitor inactive, PfM18AAP inh-2 40 and CTSL1 confirm inactive.
For CCOc1ccc(C(CC(=O)O)NC(=O)Cc2ccc(Cl)cc2)cc1 (centres undefined) the results were ALR H2O2 inh inactive, PfM18AAP inh-1 inactive, NS3 helicase inh inactive, core dimer inh inactive, ZTA counter inactive and EBNA-1 inhibitor inactive.
